The text below walks through data of ChEMBL document CHEMBL1150130, “Activity-guided isolation of constituents of Renealmia nicolaioides with the potential to induce the phase II enzyme quinone reductase” (J Nat Prod, 2002).

≈ marks a conversion by molar mass, not a printed value. Bounds are passed on as bounds.

Test [1] relates to Plasmodium falciparum. Briefly: Antiplasmodial activity against Plasmodium falciparum D6. It counts as functional, organism-based.
The nature of test [2]: Cytotoxicity against mouse Hepa-1c1c7 cells. It counts as cell-based. Summed up: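 Mouse Hepa 1c1c7 hepatoma cells were cultured and assessed in the same system as the QR induction assay. IC50 was taken as the concentration causing half-maximal inhibition of cell viability.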
Test [3] in a line: Chemopreventive index, ratio of IC50 for mouse Hepa-1c1c7 cells to drug level required to double specific NADPH:quinone reductase activity in mouse Hepa-1c1c7 cells. In kind it is functional. The procedure, abridged:
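Cultured mouse hepatoma Hepa 1c1c7 cells treated with extracts, fractions or pure isolates. QR induction was expressed as CD, the concentration that doubles QR specific activity. IC50 was the concentration giving half-maximal inhibition of cell viability in the same cells. Index computed as IC50/CD. Sulforaphane served as positive control.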

Take `C/C1=C\CC[C@](C)(O)/C=C/[C@H](C(C)C)CC1`: in test [1], the half-inhibitory concentration (IC50) was under 5 µg/mL.

In test [2], `COc1cc(O)c(C(=O)/C=C/c2ccccc2)c(OC)c1` [FLAVOKAWAIN B] came in with a 50% inhibitory concentration (IC50) of 7.2 µg/mL (≈ 25.3 µM).

On to `C[S+]([O-])CCCCN=C=S` (stereo not drawn) [SULFORAPHANE], for which, in test [2], the IC50 was 2.07 µg/mL (≈ 11.7 µM). The Ratio in test [3] turned out to be 23.8.

In the case of `C=C1CC[C@@H](C(C)C)/C=C/[C@@](C)(O)CC[C@@H]1O`, in test [1], the IC50 is under 5 µg/mL.

On to `COc1cc(O)c2c(c1)O[C@H](c1ccccc1)CC2=O` (racemic) [PINOSTROBIN], for which the IC50 in test [2] was over 100 µg/mL. Further, in test [3], the Ratio is over 111.

`CC(C)C1=CC[C@@]2(C)[C@H](O)CC[C@](C)(O)[C@@H]2C1` [OPLODIOL] registered an IC50 in test [1] of under 5 µg/mL.
